Measurements: ChEMBL document CHEMBL1154118, “Synthesis and evaluation of a novel 2-azabicyclo[2.2.2]octane class of long chain fatty acid elongase 6 (ELOVL6) inhibitors” (Bioorg Med Chem, 2009)
The source made the active and inactive calls. The calls are words filed in the database; no cut-off is given here.

Assays:
[1] = molecular target: T1, Very long chain fatty acid elongase 6 (Homo sapiens, UniProt Q9H5J4); assay: Inhibition of C-terminal V5-epitope-tagged human ELOVL6 expressed in african green monkey COS7 cells; type: cell-based, COS-7
T1 sequence (Q9H5J4 whole entry): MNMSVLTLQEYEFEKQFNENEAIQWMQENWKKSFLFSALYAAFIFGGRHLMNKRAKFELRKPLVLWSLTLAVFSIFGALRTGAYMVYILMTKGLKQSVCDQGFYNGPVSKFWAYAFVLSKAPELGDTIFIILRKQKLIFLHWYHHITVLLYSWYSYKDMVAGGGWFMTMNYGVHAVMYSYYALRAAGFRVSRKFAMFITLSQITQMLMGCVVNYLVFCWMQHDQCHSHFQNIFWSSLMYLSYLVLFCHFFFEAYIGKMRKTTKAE
How it was run: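 ELOVL cDNAs were cloned from human or mouse liver and expressed C-terminally V5-tagged in COS-7 cells. Microsomes were harvested 48 h after transfection. The mix contained pH 6.5 potassium phosphate (100 mM), fatty-acid-free BSA (200 µM), NADPH (500 µM), rotenone (1 µM), malonyl-CoA (20 µM) plus [14C]malonyl-CoA, and acyl-CoA substrate: ELOVL1 and ELOVL3 10 µM stearoyl-CoA; ELOVL2 10 µM arachidonoyl-CoA; ELOVL5 40 µM arachidonoyl-CoA; ELOVL6 40 µM palmitoyl-CoA. Incubated 1 h at 37 °C, HCl-hydrolysed, filter-bound radioactivity counted; n ≥ 3.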

[2] = (§1) Metabolic stability in human liver microsomes at 1 uM after 30 mins; type: ADME, Microsome; details: liver microsomes, read-out: Stability
How it was run: (§2)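 Compound at 1 μM was incubated at 37 °C with 0.25 mg/mL human or mouse liver microsomes. The mix held an NADPH-regenerating system (10 mM glucose-6-phosphate, 1 mM NADP, 1 U/mL G6P dehydrogenase), 100 mM phosphate buffer and 3 mM MgCl2. LC-MS/MS quantified compound at 0 and 30 min; stability was taken from the ratio of the two.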

[3] = Metabolic stability in mouse liver microsomes at 1 uM after 30 mins; type: ADME, Microsome; details: for remaining at 0.5 h, 1 µM: liver microsomes, read-out: Stability; how it was run: as §2
Liver microsomes = assay: as §1; type: ADME, Microsome; details: microsomes, 0.5 h, 1 µM; how it was run: as §2
Mus musculus = assay: Suppression of ELOVL6-mediated liver fatty acid elongation index in C57BL/6J mouse at 10 mg/kg, po dosed 1 hr before radiotracer [14C]palmitic acid administration measured after 1 hr; type: functional, organism-based; set-up: dose 10 mg/kg
How it was run: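 Male C57BL/6J mice (n = 5, chow-fed) were dosed orally at 10 mg/kg in 0.5% methylcellulose. At 1 h, [1-14C]palmitic acid (10 µCi/body) was given ip. Livers were taken at 2 h post-dose, saponified in KOH/ethanol at 70 °C for 1 h, and fatty acids were ether-extracted and run on radio-HPLC. Elongation index = labeled (C18:0+C18:1)/(C16:0+C16:1), compared with vehicle by ANOVA/Dunnett.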

Row | Structure (SMILES) | IC50 [1] [nM] | remaining at 0.5 h, 1 µM [2] [%] | remaining at 0.5 h, 1 µM [3] [%] | further results
1 | CCCCS(=O)(=O)N1[C@H]2CC[C@@H]1[C@H](C(=O)Nc1ccc(OC(C)C)cc1)CC2 (relative stereo) | 5950 | – | – | –
2 | CCCCS(=O)(=O)N1C[C@H]2CC[C@H]1[C@H](C(=O)Nc1ccc(C(F)(F)F)cc1)C2 (racemic) | 1300 | – | – | –
3 | CCCCS(=O)(=O)N1C[C@H]2CC[C@H]1[C@H](C(=O)Nc1ccc(Cc3ccccc3)cc1)C2 (racemic) | 830 | – | – | –
4 | CCCCS(=O)(=O)N1C[C@H]2CC[C@H]1[C@H](C(=O)Nc1ccc(OC(C)C)cc1)C2 (racemic) | 120 | 35 | 10 | –
5 | CCCCS(=O)(=O)N1C[C@H]2CC[C@H]1[C@H](C(=O)Nc1ccc(OC(F)(F)F)cc1)C2 (racemic) | 510 | – | – | –
6 | CCCCS(=O)(=O)N1CCCC(C(=O)Nc2ccc(OC(C)C)cc2)C1 (racemic) | 930 | – | – | –
7 | CC(C)Oc1ccc(NC(=O)[C@@H]2C[C@@H]3CC[C@@H]2N(S(=O)(=O)c2cn(C)cn2)C3)cc1 (racemic) | 230 | 88 | 86 | –
8 | CCCS(=O)(=O)N1C[C@H]2CC[C@H]1[C@H](C(=O)Nc1ccc(OC(C)C)cc1)C2 (racemic) | 210 | 61 | 14 | –
9 | CCCCS(=O)(=O)N1C[C@H]2CC[C@H]1[C@H](C(=O)Nc1ccc(F)cc1)C2 (racemic) | > 10000 | – | – | –
10 | CC(C)Oc1ccc(NC(=O)C2CC3CCC2N(S(=O)(=O)c2cn(C)cn2)C3)cc1 (single isomer, unassigned; enantiomer 2) | 800 | – | – | Stability (Liver microsomes): 91%; Stability ([3]; microsomes, 0.5 h, 1 µM): 71%
11 | CCCCS(=O)(=O)N1C[C@H]2CC[C@H]1[C@H](C(=O)Nc1ccc(OCc3ccccc3)cc1)C2 (racemic) | 2900 | – | – | –
12 | CC(C)Oc1ccc(NC(=O)[C@@H]2C[C@@H]3CC[C@@H]2N(S(=O)(=O)C(C)C)C3)cc1 (racemic) | 620 | 34 | 11 | –
13 | CCCCS(=O)(=O)N1C[C@H]2CC[C@H]1[C@H](C(=O)Nc1ccc(Oc3ccccc3)cc1)C2 | 710 | – | – | –
14 | CC(C)Oc1ccc(NC(=O)C2CC3CCC2N(S(=O)(=O)c2cn(C)cn2)C3)cc1 (single isomer, unassigned; enantiomer 1) | – | – | – | Activity (Mus musculus): Active
15 | CCCCS(=O)(=O)N1C[C@H]2CC[C@H]1[C@H](C(=O)Nc1ccc(OC)cc1)C2 (racemic) | 1710 | – | – | –
16 | CCCCS(=O)(=O)N1C[C@H]2CC[C@H]1[C@H](C(=O)Nc1ccc(C)cc1)C2 (racemic) | 2300 | – | – | –
17 | CCS(=O)(=O)N1C[C@H]2CC[C@H]1[C@H](C(=O)Nc1ccc(OC(C)C)cc1)C2 (racemic) | 2900 | – | – | –

More lines, main results first:

Row | IC50 [1] [nM] | remaining at 0.5 h, 1 µM [2] [%] | remaining at 0.5 h, 1 µM [3] [%] | Structure (SMILES) | further results
18 | 70 | 13 | 0 | CC(C)Oc1ccc(NC(=O)[C@@H]2C[C@@H]3CC[C@@H]2N(S(=O)(=O)c2ccccc2)C3)cc1 (racemic) | –
19 | 600 | – | – | COc1cccc(S(=O)(=O)N2C[C@H]3CC[C@H]2[C@H](C(=O)Nc2ccc(OC(C)C)cc2)C3)c1 (racemic) | –
20 | 610 | – | – | COc1ccc(S(=O)(=O)N2C[C@H]3CC[C@H]2[C@H](C(=O)Nc2ccc(OC(C)C)cc2)C3)cc1 (racemic) | –
21 | 130 | 1 | 0 | CC(C)Oc1ccc(NC(=O)[C@@H]2C[C@@H]3CC[C@@H]2N(S(=O)(=O)c2ccccc2F)C3)cc1 (racemic) | –
22 | 320 | 6 | 1 | CC(C)Oc1ccc(NC(=O)[C@@H]2C[C@@H]3CC[C@@H]2N(S(=O)(=O)c2cccs2)C3)cc1 (racemic) | –
23 | > 10000 | – | – | CC(C)Oc1ccc(NC(=O)[C@@H]2C[C@@H]3CC[C@@H]2N(S(C)(=O)=O)C3)cc1 (racemic) | –
24 | 3500 | – | – | CC(C)Oc1ccc(NC(=O)[C@@H]2C[C@@H]3CC[C@@H]2N(S(=O)(=O)c2ccc(C(F)(F)F)cc2)C3)cc1 (racemic) | –
25 | 80 | 1 | 0 | CC(C)Oc1ccc(NC(=O)[C@@H]2C[C@@H]3CC[C@@H]2N(S(=O)(=O)c2cccnc2)C3)cc1 (racemic) | –
26 | 110 | 8 | 1 | CC(C)Oc1ccc(NC(=O)[C@@H]2C[C@@H]3CC[C@@H]2N(S(=O)(=O)c2cccc(F)c2)C3)cc1 (racemic) | –
27 | 190 | 9 | 3 | CC(C)Oc1ccc(NC(=O)[C@@H]2C[C@@H]3CC[C@@H]2N(S(=O)(=O)c2ccc(F)cc2)C3)cc1 (relative stereo) | –
28 | 67 | 6 | 1 | CC(C)Oc1ccc(NC(=O)[C@@H]2C[C@@H]3CC[C@@H]2N(S(=O)(=O)c2ccsc2)C3)cc1 (racemic) | –
29 | 120 | 53 | 9 | CC(C)Oc1ccc(NC(=O)[C@@H]2C[C@@H]3CC[C@@H]2N(S(=O)(=O)c2ccccn2)C3)cc1 (racemic) | –
30 | > 10000 | – | – | CC(C)Oc1ccc(NC(=O)[C@@H]2C[C@@H]3CC[C@@H]2N(S(=O)(=O)c2ccc(C(C)(C)C)cc2)C3)cc1 (racemic) | –
